Calls of active or inactive are those of the source. The calls are words filed in the database; no cut-off is given here.
Tests used:
[1] = target: T1, Bile acid receptor (Homo sapiens) (UniProt Q96RI1); test: Transactivation of human FXR expressed in human HeLa cells co-expressing BSEP at 50 uM after 24 hrs by dual-glo luciferase reporter gene assay relative to GW4064; assay type: cell-based
T1 sequence (whole entry): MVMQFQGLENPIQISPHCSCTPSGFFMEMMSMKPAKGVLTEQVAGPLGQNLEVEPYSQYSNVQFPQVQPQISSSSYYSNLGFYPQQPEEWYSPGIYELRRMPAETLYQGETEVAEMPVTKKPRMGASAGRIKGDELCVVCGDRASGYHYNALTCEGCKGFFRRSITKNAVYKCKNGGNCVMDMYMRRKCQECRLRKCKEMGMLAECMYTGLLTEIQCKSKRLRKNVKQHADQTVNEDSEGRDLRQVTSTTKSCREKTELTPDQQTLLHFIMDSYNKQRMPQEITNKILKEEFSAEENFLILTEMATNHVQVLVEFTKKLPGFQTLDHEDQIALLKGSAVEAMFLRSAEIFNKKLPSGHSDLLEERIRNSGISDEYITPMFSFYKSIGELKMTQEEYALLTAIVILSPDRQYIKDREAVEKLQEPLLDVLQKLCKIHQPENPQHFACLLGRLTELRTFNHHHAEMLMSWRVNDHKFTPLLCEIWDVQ
Method in brief: (§1)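 HeLa cells in DMEM/10% FCS at 37 °C, 5% CO2; switched to 0.5% charcoal-stripped FCS before calcium phosphate co-transfection with pcDNA3-hFXR, pSG5-hRXR, BSEP promoter–firefly luciferase reporter and pRL-SV40 renilla. Compound in 0.1% DMSO, phenol red-free medium, 24 h.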

[2] = target: T2, Bifunctional epoxide hydrolase 2 (Homo sapiens) (UniProt P34913); test: Inhibition of recombinant human sEH at 50 uM using PHOME as substrate preincubated for 30 mins followed by substrate addition measured for 30 mins by fluorescence photometric method
T2 sequence (whole entry): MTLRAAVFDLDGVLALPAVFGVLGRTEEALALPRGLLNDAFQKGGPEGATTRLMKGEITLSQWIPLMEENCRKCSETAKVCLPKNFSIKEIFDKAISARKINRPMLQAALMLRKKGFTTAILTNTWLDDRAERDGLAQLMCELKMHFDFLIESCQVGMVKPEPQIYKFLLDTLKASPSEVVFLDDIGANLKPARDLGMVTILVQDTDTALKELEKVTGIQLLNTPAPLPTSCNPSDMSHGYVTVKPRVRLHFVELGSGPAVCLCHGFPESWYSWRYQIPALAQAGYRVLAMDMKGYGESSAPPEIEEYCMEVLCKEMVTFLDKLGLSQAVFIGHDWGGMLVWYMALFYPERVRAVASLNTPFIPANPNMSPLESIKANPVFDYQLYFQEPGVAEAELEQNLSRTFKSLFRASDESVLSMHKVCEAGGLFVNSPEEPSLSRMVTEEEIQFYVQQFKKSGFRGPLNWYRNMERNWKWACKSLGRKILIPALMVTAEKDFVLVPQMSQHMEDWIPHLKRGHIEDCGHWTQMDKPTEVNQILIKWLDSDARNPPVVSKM
Method in brief: (§2)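 Recombinant human sEH in Bis-Tris buffer pH 7, 0.1 mg/mL BSA, 0.01% Triton X-100 (final), preincubated 30 min at room temperature with compound (1% DMSO final). PHOME added at 50 μM final; 6-methoxynaphthaldehyde fluorescence read each minute for 30 min.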

[3] = target: T3, Bile acid receptor (Homo sapiens, UniProt Q96RI1); test: Transactivation of human FXR expressed in human HeLa cells co-expressing BSEP after 24 hrs by dual-glo luciferase reporter gene assay; assay type: cell-based; method in brief: as §1
T3 sequence (Q96RI1 whole entry): T1 sequence (whole entry)

[4] = target: T4, Bifunctional epoxide hydrolase 2 (Homo sapiens, UniProt P34913); test: Inhibition of recombinant human sEH using PHOME as substrate preincubated for 30 mins followed by substrate addition measured for 30 mins by fluorescence photometric method; method in brief: as §2
T4 sequence (P34913 whole entry): T2 sequence (whole entry)

| SMILES | inhibition [2] | IC50 ([4]; read-out: IC50) | IC50 [4] | Emax [1] | EC50 [3] |
| --- | --- | --- | --- | --- | --- |
| O=C(O)c1ccc(CNC(=O)c2ccc(C(F)(F)F)c(C(F)(F)F)c2)cc1 | 55% |  |  | inactive |  |
| CC(C)(C)c1ccc(C(=O)NCc2ccc(SC(F)(F)F)cc2)cc1 |  | 390 nM |  | 19% | 0.4 nM |
| Cc1cccc(C(=O)NCc2ccc(C(=O)O)cc2)c1 | 37% |  |  | inactive |  |
| CC(C)(C)c1ccc(C(=O)NCc2ccc(C#N)cc2)cc1 |  | 910 nM |  | inactive |  |
| CC(C)(C)c1ccc(C(=O)NCc2ccc(C=O)cc2)cc1 |  | 510 nM |  | 22% | 5300 nM |
| Cc1ccccc1C(=O)NCc1ccc(C(=O)O)cc1 | 14% |  |  | inactive |  |
| Cc1ccc(C(=O)NCc2ccc(C(=O)O)cc2)cc1 | 24% |  |  | 15% |  |
| CN(C)c1ccc(C(=O)NCc2ccc(C(=O)O)cc2)cc1 | 19% |  |  | inactive |  |
| CC(=O)Nc1ccc(CNC(=O)c2ccc(C(C)(C)C)cc2)cc1 |  | 1120 nM |  | 31% | 2900 nM |
| CC(C)(C)c1ccc(C(=O)NCc2ccc(C(=O)O)c(F)c2)cc1 |  | 20300 nM |  | 28% | 140 nM |
| CC(C)(C)c1ccc(C(=O)NCc2ccc(S(C)(=O)=O)cc2)cc1 |  | 1200 nM |  | 34% | 3800 nM |
| C[S+]([O-])c1ccc(CNC(=O)c2ccc(C(C)(C)C)cc2)cc1 (stereo not drawn) |  | 220 nM |  | 24% | 1300 nM |
| CC(C)(C)c1ccc(C(=O)NCc2ccc(S(N)(=O)=O)cc2F)cc1 |  | 137 nM |  | 34% | 970 nM |
| O=C(O)c1ccc(CNC(=O)c2ccccc2-c2ccccc2)cc1 | 19% |  |  | 22% |  |
| CC(C)(C)c1ccc(C(=O)NCc2ccc(OCC(=O)O)cc2)cc1 |  | 19000 nM |  | 21% | 730 nM |
| O=C(O)c1ccc(CNC(=O)c2ccc(-c3ccccc3)cc2)cc1 |  |  |  | 24% |  |
| O=C(O)c1ccc(CNC(=O)c2cccc(-c3ccccc3)c2)cc1 |  | 10000 nM |  | 14% | 670 nM |
| CC(C)(C)c1ccc(C(=O)NCc2ccc(CC(=O)O)cc2)cc1 |  | 20000 nM |  | 19% | 6400 nM |
| CC(C)(C)c1ccc(C(=O)NCc2ccc(C(=O)O)cc2F)cc1 |  | 1430 nM |  | 26% | 7.8 nM |
| CC(C)(C)c1ccc(C(=O)NCc2ccc(C(=O)O)cc2)cc1 |  | 4200 nM |  | 13% | 370 nM |

Second part, led by results:

| inhibition [2] | IC50 ([4]; read-out: IC50) | IC50 [4] | SMILES | Emax [1] | EC50 [3] |
| --- | --- | --- | --- | --- | --- |
|  | 18500 nM |  | CC(C)(C)c1ccc(NC(=O)Nc2ccc(C(=O)O)cc2)cc1 | 14% | 3800 nM |
|  | 2050 nM |  | CC(C)(C)c1ccc(C(=O)NCc2ccc(CO)cc2)cc1 | inactive |  |
|  | 220 nM |  | CC(C)(C)c1ccc(C(=O)NCc2ccc(OC(F)(F)F)cc2)cc1 | 26% | 160 nM |
|  | 650 nM |  | CC(C)(C)c1ccc(C(=O)NCc2ccc(NS(C)(=O)=O)cc2)cc1 | 22% | 44 nM |
|  | 1900 nM |  | CNC(=O)c1ccc(CNC(=O)c2ccc(C(C)(C)C)cc2)cc1 | 29% | 340 nM |
|  | 120 nM |  | CSc1ccc(CNC(=O)c2ccc(C(C)(C)C)cc2)cc1 | 33% | 100 nM |
|  | 1200 nM |  | CC(C)(C)c1ccc(C(=O)NCc2ccc(C(N)=O)cc2)cc1 | 27% | 3800 nM |
|  |  | Nd(Insoluble) | CC(C)Oc1ccc(CNC(=O)c2ccc(C(C)(C)C)cc2)cc1 | 26% | 170 nM |
|  | 10500 nM |  | O=C(O)c1ccc(CNC(=O)c2ccc(Cl)c(Cl)c2)cc1 | inactive |  |
| < 3% |  |  | O=C(O)c1ccc(CNC(=O)C2CCNCC2)cc1 | inactive |  |
|  | 5040 nM |  | COc1cc(C(=O)NCc2ccc(C(=O)O)cc2)ccc1C(C)(C)C | 23% | 1200 nM |
|  | 430 nM |  | COc1ccc(CNC(=O)c2ccc(C(C)(C)C)cc2)cc1 | 19% | 150 nM |
| 37% |  |  | O=C(O)c1ccc(CNC(=O)C2CCCCC2)cc1 | inactive |  |
|  | 170 nM |  | CC(C)(C)c1ccc(C(=O)NCc2ccc(C(=O)O)cc2Cl)cc1 | 25% | 7500 nM |
|  | 12700 nM |  | CC(=O)NS(=O)(=O)c1ccc(CNC(=O)c2ccc(C(C)(C)C)cc2)cc1 | inactive |  |
|  | 157 nM |  | CC(=O)c1ccc(CNC(=O)c2ccc(C(C)(C)C)cc2)cc1 | 29% | 100 nM |
|  | 18200 nM |  | CC(C)(C)c1ccc(C(=O)NCc2ccc(-c3nnn[nH]3)cc2)cc1 | 23% | 120 nM |
| 7% |  |  | Cc1ccc(C(=O)NCc2ccc(C(=O)O)cc2)c(C)c1 | inactive |  |
|  | 680 nM |  | Cc1cc(C(=O)O)ccc1CNC(=O)c1ccc(C(C)(C)C)cc1 | inactive |  |
|  | 660 nM |  | CC(C)(C)c1ccc(C(=O)NCc2ccc(NC(=O)C(F)(F)F)cc2)cc1 | 20% | 260 nM |
|  | 1630 nM |  | CC(C)(C)c1ccc(C(=O)NCc2ccc(CCC(=O)O)cc2)cc1 | 16% | 350 nM |
|  | 3500 nM |  | CC(C)(C)c1ccc(C(=O)NCc2ccc(N)cc2)cc1 | inactive |  |
|  | 4600 nM |  | CN(C)C(=O)c1ccc(CNC(=O)c2ccc(C(C)(C)C)cc2)cc1 | 17% | 170 nM |
|  | 570 nM |  | CCOc1ccc(CNC(=O)c2ccc(C(C)(C)C)cc2)cc1 | 31% | 160 nM |
|  | 280 nM |  | CC(C)(C)c1ccc(C(=O)NCc2ccc(S(N)(=O)=O)cc2)cc1 | 16% | 1400 nM |
